Experimental data from ChEMBL document CHEMBL4513216, “Probing the Open Global Health Chemical Diversity Library for Multistage-Active Starting Points for Next-Generation Antimalarials” (ACS Infect Dis, 2020).

Experiment: Toxicity liver stage against HepG2, at 10uM
Format: cell-based
Design: test concentration 10 uM, cell line HepG2-A16-CD81EGFP
Conditions: human, HepG2-A16-CD81EGFP cells; read-out: INHIBITION
Procedure, shortened: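 Uninfected HepG2-A16-CD81EGFP cells, 3 × 10^3 per well, 1536-well, plated on prespotted compound at 10 μM final, parasite-free screening media added to match infected plates; puromycin 10 μM positive, DMSO 0.5% negative; run in parallel with 48 h PbLuc assay at 37 °C, 5% CO2; viability by CellTiter-Glo luminescence, normalized to controls.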

Structure (SMILES)	cytotoxicity at 10 µM
CC(C)NC(=O)NC[C@H]1OC[C@@H](NCc2ccccc2F)[C@@H]1O	-1.31%
COc1cccc(CN2CC(O)CN(C(=O)C(C)(C)C)CC2=O)c1OC (stereo not given)	-57.6%
O=C1NCCCc2c1oc1ccc(O)c(CN3CCOCC3)c21	13.3%
O=C(Cn1ccc2cc(Br)ccc21)NC[C@@H]1CCCN2CCCC[C@H]12	14.5%
CC1=Nc2c(c(=O)[nH]n2C(C)C)C(c2ccc3nccnc3c2)S1 (stereo not given)	7.29%
CCO[C@H]1CN(C(=O)c2ccc3c(c2)OCO3)[C@@H]2COC[C@H]12	-130%
CS(=O)(=O)N1CCc2c(nnn2CC2CC2)C1COCC1CC1 (stereo not given)	-3.15%
Cc1ccc(N2CC3(CCN(c4nccs4)C3)C2)nn1	-5.85%
Cc1nnc(SCC(=O)NCc2ccc3c(c2)CCC(=O)N3)n1C	9.73%
CS(=O)(=O)Nc1ccn(Cc2ccc(Cl)cc2)n1	6.44%
CNc1cncc(C2CCN(C(=O)c3coc(C)n3)CC2)n1	0.109%
COc1ccc(Oc2nccnc2C2CCN(C(C)=O)CC2)cc1	-12.4%
COc1cnc(C2(O)CCN(C(=O)c3ccccn3)CC2)c(OC)n1	-8.99%
Cc1c[nH]nc1C1CCCCN1C(=O)CCn1nccc1C (stereo not given)	-6.39%
Fc1ccc(CN2CCCC(c3nnc(-c4cnccn4)o3)C2)cc1F (stereo not given)	-8.03%
COCCNC(=O)CN(C)C(C)c1nc(C)no1 (stereo not given)	0.668%
N#Cc1cnc(NCc2cccc(C(=O)N3CCCC3)c2)c(Cl)c1	-0.657%
Cc1ccc(CNS(=O)(=O)CCCC#N)cc1F	-9.48%
COCC(=O)N[C@H](C(=O)NC(C)c1cc(C)ccc1C)C(C)C (stereo not given in full)	0.341%
CN1CCOC(CNC(=O)C2(c3ccccc3)CCC2)C1 (stereo not given)	6.17%
Cc1ncc(C(=O)OCC2CCN(c3ccccc3)C2)s1 (stereo not given)	-16%
CCN(CC)C(=O)CCc1nc(-c2cnn3c(C)cc(C)nc23)no1	-11.5%

Structure (SMILES)	cytotoxicity at 10 µM
CCn1nc(C)cc1C(=O)N1CCC(Nc2ccc(C)nn2)CC1	-4.32%
Cc1c(NC(C)C(C)C)cccc1C(=O)NCc1nccn1C (stereo not given)	-5.99%
CCC(NC(=O)NCC(=O)Nc1ccc(F)cc1)c1ccncc1 (stereo not given)	-10.9%
COc1c(C)cnc(CSc2nnc(NC3CC3)s2)c1C	10.9%
Cc1ccn(-c2ccccc2NCc2scnc2C)n1	7.28%
Cc1ccc(C2CN(c3nnc(C(F)F)s3)CCO2)c(C)c1 (stereo not given)	3.28%
N#Cc1ccc(C(=O)NS(=O)(=O)c2ccc(F)c(F)c2)cc1	-4.11%
Cc1ncc2c(n1)CN(C(C(N)=O)c1ccc(F)cc1)CC2 (stereo not given)	-1.01%
CC(=O)N(Cc1c(F)cccc1F)C1CCCC1	-3.63%
Cc1cccc(C2(O)CCN(C(=O)c3ccccn3)CC2)c1C	-0.823%
CS(=O)(=O)Cc1ccc(Cl)c(NCc2noc(C3CC3)n2)c1	6.95%
NC(=O)c1cccc(CCNC(=O)N2CCCC2)c1	-3.88%
COCCC1(CNC(=O)Nc2ccnc(C)c2)CCCC1	2.12%
Cc1cnc(CNS(=O)(=O)CCC2CCCO2)o1 (stereo not given)	9.84%
Cc1ccc(NC(=O)NCC(c2cnn(C)c2)N(C)C)c(C)c1 (stereo not given)	-0.538%
CN(Cc1ccc([S+](C)[O-])cc1)c1cncc(Br)c1 (stereo not given)	11.7%
CN1CCN(C(=O)c2ccc3c(c2)[nH]c(=O)n3C2CCCC2)CC1	-42.2%
CCCN(CC(=O)OC)S(=O)(=O)c1cnc2c(c1)c(C)nn2C	-2.61%
CC(=O)NCc1ccc(-n2ccnc2C)nc1	-6.49%
CCOCc1ccccc1NC(=O)NC1CCN(C2CCCC2)C1 (stereo not given)	9.42%
CC(C)NC(=O)c1nnn(-c2cccc(C(F)(F)F)c2)c1C1CC1	-19%
CS(=O)(=O)N1CCC(c2nc3ccc(-c4cccc(F)c4)cn3n2)CC1	22.6%

Structure (SMILES)	cytotoxicity at 10 µM
COCCC1COC2(CCN(C(=O)c3ccsc3)CC2)C1 (stereo not given)	-71.2%
CN1C(=O)CC(c2cnn(C)c2)C12CCN(C(=O)c1ccnnc1)CC2 (stereo not given)	-74.4%
CCN1CCCn2c(nc(CNC(=O)c3ccsc3)cc2=O)C1	1.16%
CCn1nc(CC(C)C)cc1C(=O)N1CC(c2ccncc2)C1	-6.38%
COCCNc1cc(-c2cccc(C(=O)O)c2C)c2cc[nH]c2n1	-3.85%
CNC(=O)C1CCN(c2ncnc3c2CCN(C(=O)C2CC2)C3)C1 (stereo not given)	1.67%
CCN(Cc1nc(COC)no1)C(=O)CCNC(=O)c1ccccc1F	-4.17%
CCC(NC(=O)C1CCN(C(C)C)CC1)c1cn2cccnc2n1 (stereo not given)	-6.21%
CCc1nccn1CC(=O)N1CCN(C2CCc3ccccc3C2)CC1 (stereo not given)	-119%
COc1cc(CNc2nc3c(c(=O)[nH]2)CCNC3)cc(OC)c1OC	4.72%
COCCCN1CC2(CCN(C(=O)c3ncc(F)cc3F)CC2)CC1=O	-3.94%
N[C@@H]1CCN(Cc2cccc(N3CCOCC3)c2)C[C@H]1O	11.8%
CNc1cc(C(=O)N2CCC3(CC2)Nc2ccccc2NC3=O)ccn1	3.46%
CC1CCCN1Cc1cccc(C(=O)Nc2ccc3c(c2)CCC3=O)c1 (stereo not given)	-30.9%
CCOc1ccc2nc(CN3CCC(CN)C3)ccc2c1 (stereo not given)	-7.41%
COc1nc2ccn(CCc3cc(O)nc(C)n3)c(=O)c2cc1C#N	10.9%
CCC(C(=O)NCc1csc(N2CCOCC2)n1)n1cccn1 (stereo not given)	-2.88%
N[C@H]1CN(S(=O)(=O)c2ccccc2)C[C@@H]1C1CC1	-14.3%
C[C@@H]1CN(C2CCCCC2)CC[C@@]1(O)C1CCOCC1	-7.58%
Cn1ccnc1CN1CCC(CNS(=O)(=O)c2cccnc2)C1 (stereo not given)	6.03%
Cc1cccc(-n2ncc3c2CCCC3NCC(C)(C)CO)c1C (stereo not given)	-1.19%
COc1cc(-c2cnnc(NCCCOC(C)C)n2)cc(OC)c1OC	3.51%

Structure (SMILES)	cytotoxicity at 10 µM
COCCn1ccnc1C1CCCN(c2ncnc3c2CCC3)C1 (stereo not given)	1.66%
CC(=O)Nn1ccc2c(nnc3c(-c4ccc(F)cc4)cnn32)c1=O	1.36%
CC(=O)Nn1ccc2c(nnc3c(-c4ccccc4)cnn32)c1=O	3.06%
CCN(Cc1cc(Cl)ccc1OC)Cc1cc(C)nn1C	6.62%
COc1cc(CN(C)C(C)c2ccccn2)cc2c1OCO2 (stereo not given)	8.97%
COCCC1(C(=O)O)CCCN(Cc2cc3c(cc2Cl)OCO3)C1 (stereo not given)	-5.41%
Cc1ccccc1CSc1nc(N)cc(N2C[C@H](O)[C@@H](N(C)C)C2)n1	17.3%
N#CCCn1nc(C(F)(F)F)c2c1CCC2	-12%
Cc1cc2c(=O)n3c(nc2s1)CCN(Cc1ccncc1)CC3	10.9%
Cc1cccc(C)c1OC1CCN(Cc2ccn(C)c(=O)c2)CC1	-2.95%
CSC(C)C(=O)N(C)CCCc1cc(-c2ccccc2)no1 (stereo not given)	2.63%
CN(C)c1ncccc1CNC(=O)N1CCCC1CN1CCCC1 (stereo not given)	-12.4%
CCc1nc(C2CCCN2C(=O)c2cc[nH]n2)no1 (stereo not given)	-15.6%
Cc1cnn(CC(C)NCc2ccc(OCC(N)=O)cc2)c1 (stereo not given)	-11.7%
Cc1ccccc1NC(=O)N1CCN(Cc2noc(C3CC3)n2)CC1	-17%
CC(NC(=O)NCCCN(C)S(C)(=O)=O)c1ccc(F)cc1 (stereo not given)	-21.9%
Fc1ccc(-c2nc(CN3CCOC(Cn4cccn4)C3)co2)cc1 (stereo not given)	-3.78%
CC1CN(Cc2nccn2C)CCN1c1ccc2nncn2n1 (stereo not given)	-8.52%
CN(Cc1cnn(-c2ccccc2)n1)CC1CCCN1c1cccnn1 (stereo not given)	-6.56%
CC(=O)Nc1nc(C(=O)N2CCCC(n3nc(C)cc3C)C2)cs1 (stereo not given)	0.74%
Cc1nccn1C1CCCN(C(=O)c2ccc3c(c2)COC3)C1 (stereo not given)	-10.8%
COc1ccc(S(=O)(=O)NCc2cccnc2N(C)C)cc1F	5.8%

Structure (SMILES)	cytotoxicity at 10 µM
CC(C)(C)c1nnc(CN2CCN(CC(O)c3ccccc3)CC2)o1 (stereo not given)	-12.8%
CS(=O)(=O)NCC1CCCN(C(=O)c2cc3ccccc3o2)C1 (stereo not given)	-1.82%
Cn1ccc(CN2CCC(COC3CCCC3)CC2)cc1=O	-1.68%
CN(Cc1ccco1)C[C@H]1OC[C@@H]2CN(c3ncc(F)cn3)CC[C@@H]21	21.9%
CC1CCN(C(=O)CN2CC(c3nc(C4CC4)no3)C2)CC1	-6.6%
CC(C)c1nn(C)c(Cl)c1CNCc1cccnc1N(C)C	10.7%
CC(C)N1[C@H](Cn2cncn2)C[C@@H]2CN(Cc3cccs3)CC[C@@H]21	-109%
CN(C)C1CC2(CCN(C(=O)C3(C#N)CC3)CC2)c2ccccc21 (stereo not given)	-113%
c1cnc(-c2noc(C3CN(Cc4ccc5c(c4)CCO5)C3)n2)cn1	1.35%
c1cnc(N2C[C@H]3CCN(Cc4ccncc4)C[C@H]3C2)nc1	-103%
CC1c2ncc(Cn3cccn3)n2CCN1Cc1ccccn1 (stereo not given)	-106%
Cn1cc(C[C@H]2[C@H](O)CCN2Cc2ccc(F)cc2)cn1	-75.9%
O=C([C@H]1CCCN1)N1CC2(CCNCC2)c2cc(Cl)ccc21	0.286%
Cc1nnc(N2CCCC3(CN(Cc4ccc(F)cc4)CCO3)C2)o1 (stereo not given)	-6.63%
CN(C)[C@@H]1CCN(C(=O)c2cccn2C)[C@H]1Cc1cnn(C)c1	-74.6%
Fc1cccc(CN2CCOCC3(CCN(C4CCOCC4)C3)C2)c1 (stereo not given)	-0.503%
Cc1noc(C)c1C(=O)N1Cc2ncn(C)c2C(COCC2CC2)C1 (stereo not given)	-111%
CN(C)C1COC2(CCN(S(=O)(=O)c3ccc(F)cc3)CC2)C1 (stereo not given)	-129%
COc1ccccc1-c1ccc(C(=O)N2C[C@@H]3CC[C@H]2CN(C)C3)cc1	-18.2%
COCC(=O)NCC1(COc2cccnc2)C[C@@H](O)[C@@H](O)C1 (stereo not given in full)	2.52%
Cc1cccc(CN2C[C@@H]3CC[C@H]2CN(Cc2[nH]cnc2C)C3)n1	-3.43%
Cc1cnc(CN(C)C(=O)C23CNCC2CNC3)[nH]1 (stereo not given)	-6.46%
